In ChEMBL document CHEMBL3120123, “Molecular dynamics simulations and structure-based rational design lead to allosteric HCV NS5B polymerase thumb pocket 2 inhibitor with picomolar cellular replicon potency” (J Med Chem, 2014):
Values after ≈ are worked out from the molar mass of the structure shown.

Key:
[1] = Permeability across apical to basolateral side in human Caco2 cells; assay type: ADME, cell-based; details: Caco-2, read-out: permeability
Method in brief: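 Caco-2 monolayer permeability run with apical compartment at pH 6.0 and basolateral compartment at pH 7.4; reported in 10^-6 cm/s.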

Hepatitis C virus [2] = assay: Antiviral activity against HCV genotype 1b infected in human HuH7 cells assessed as inhibition of viral RNA replication after 72 hrs by luciferase reporter gene assay; assay type: functional, organism-based, Hepacivirus hominis; details: Huh-7, 72 h
Method in brief: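 HCV genotype 1b subgenomic luciferase reporter replicon cells. EC50 taken from inhibition of replicon RNA replication, luciferase read-out, n ≥ 2; method as described in earlier work.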

[3] = Lipophilicity, log D of the compound at pH 7.4; assay type: physicochemical; details: buffer
[4] = Solubility of the compound in form of lyophilized, amorphous solid at pH 2 after 24 hrs by shake flask method; assay type: physicochemical; details: buffer
Method in brief: (§1)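 Lyophilized amorphous solids tested by 24 h shaking flask method; solubility given in µg/ml at pH 2 and at pH 6.8.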

[5] = Solubility of the compound in form of lyophilized, amorphous solid at pH 6.8 after 24 hrs by shake flask method; assay type: physicochemical; details: buffer; method in brief: as §1
Hepatitis C virus [6] = assay: Antiviral activity against HCV genotype 1b expressing HCV genotype 5a NS5B infected in human HuH7-J cells assessed as inhibition of viral RNA replication after 72 hrs by poliovirus internal ribosomal entry site incorporating luciferase reporter gene assay; assay type: functional, organism-based, Hepacivirus hominis; details: Huh-7, 72 h
Method in brief: (§2)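 Surrogate assay using chimeric gt1b subgenomic replicons that carry the NS5B polymerase gene from gt2b, 3a, 4a or 5a. Luciferase reporter sits downstream of the poliovirus IRES. EC50 is derived from inhibition of replication read by luciferase.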

Hepatitis C virus [7] = assay: Antiviral activity against HCV genotype 1a infected in human HuH7-J cells assessed as inhibition of viral RNA replication after 72 hrs by poliovirus internal ribosomal entry site incorporating luciferase reporter gene assay; assay type: functional, organism-based, Hepacivirus hominis; details: subtype 1a, Huh-7, 72 h
Method in brief: (§3)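 Subgenomic HCV replicons (gt1a or gt1b) carrying a luciferase reporter, with the poliovirus IRES placed upstream of luciferase. EC50 is derived from inhibition of HCV RNA replication read by luciferase signal.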

Hepatitis C virus [8] = assay: Antiviral activity against HCV genotype 1b expressing HCV genotype 2b NS5B infected in human HuH7-J cells assessed as inhibition of viral RNA replication after 72 hrs by poliovirus internal ribosomal entry site incorporating luciferase reporter gene assay; assay type: functional, organism-based, Hepacivirus hominis; details: Huh-7, 72 h; method in brief: as §2
Hepatitis C virus [9] = assay: Antiviral activity against HCV genotype 1b expressing HCV genotype 4a NS5B infected in human HuH7-J cells assessed as inhibition of viral RNA replication after 72 hrs by poliovirus internal ribosomal entry site incorporating luciferase reporter gene assay; assay type: functional, organism-based, Hepacivirus hominis; details: Huh-7, 72 h; method in brief: as §2
Hepatitis C virus [10] = assay: Antiviral activity against HCV genotype 1b expressing HCV genotype 3a NS5B infected in human HuH7-J cells assessed as inhibition of viral RNA replication after 72 hrs by poliovirus internal ribosomal entry site incorporating luciferase reporter gene assay; assay type: functional, organism-based, Hepacivirus hominis; details: Huh-7, 72 h; method in brief: as §2
Hepatitis C virus [11] = assay: Antiviral activity against HCV genotype 1b infected in human HuH7-J cells assessed as inhibition of viral RNA replication after 72 hrs by poliovirus internal ribosomal entry site incorporating luciferase reporter gene assay; assay type: functional, organism-based, Hepacivirus hominis; details: Huh-7, 72 h; method in brief: as §3
Hepatitis C virus [12] = assay: Antiviral activity against HCV genotype 1b expressing HCV genotype 6a NS5B infected in human HuH7-J cells assessed as inhibition of viral RNA replication after 72 hrs by real-time PCR analysis; assay type: functional, organism-based, Hepacivirus hominis; details: Huh-7, 72 h
Method in brief: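 Surrogate assay using a chimeric gt1b subgenomic replicon carrying the gt6a NS5B polymerase gene. Replicon RNA is quantified by RT-PCR, and EC50 is derived from inhibition of HCV RNA replication.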

Row | Compound | Papp A→B [1] [×10⁻⁶ cm/s] | EC50 (Hepatitis C virus [2]) [nM] | logD [3] | solubility thermodynamic at 24 h [4] [µg/mL] | solubility thermodynamic at 24 h [5] [µg/mL] | other results
1 | O=C(Nc1ccccc1)c1cccc(Oc2ccc3c(c2)c(=O)ncn3Cc2c(F)cc(F)cc2F)c1C(F)(F)F | 0.84 | 2.5 | – | – | – | –
2 | Cc1ccc(-c2cccc(Oc3ccc4c(c3)c(=O)ncn4Cc3c(F)cc(F)cc3F)c2C(F)(F)F)cn1 | – | 55 | 4.2 | 180 (≈ 332 µM) | < 0.1 | –
3 | O=c1ncn(Cc2c(F)cc(F)cc2F)c2ccc(Oc3cccc(-c4ccc5cc[nH]c5c4)c3C(F)(F)F)cc12 | – | 10 | 5 | < 0.1 | < 0.1 | –
4 | O=C(Nc1cccnc1)c1cccc(Oc2ccc3c(c2)c(=O)ncn3Cc2c(F)cc(F)cc2F)c1C(F)(F)F | 0.26 | 5.7 | – | – | – | –
5 | O=c1ncn(Cc2c(F)cc(F)cc2F)c2ccc(Oc3cccc(-c4ccccn4)c3C(F)(F)F)cc12 | – | 310 | – | – | – | –
6 | Nc1ccc(-c2cccc(Oc3ccc4c(c3)c(=O)ncn4Cc3c(F)cc(F)cc3F)c2C(F)(F)F)cn1 | 4.1 | 10 | 3.9 | 0.3 (≈ 0.553 µM) | < 0.1 | –
7 | O=c1ncn(Cc2c(F)cc(F)cc2F)c2ccc(Oc3ccc(-c4ccc5[nH]ccc5c4)cc3)cc12 | 3.5 | 4.6 | 4.4 | < 0.1 | 0.18 (≈ 0.362 µM) | –
8 | NC(=O)c1cccc(Oc2ccc3c(c2)c(=O)ncn3Cc2c(F)cc(F)cc2F)c1C(F)(F)F | 1.9 | 180 | – | – | – | –
9 | O=C(Nc1ccccn1)c1cccc(Oc2ccc3c(c2)c(=O)ncn3Cc2c(F)cc(F)cc2F)c1C(F)(F)F | 1.2 | 6.8 | – | – | – | –
10 | O=c1ncn(Cc2c(F)cc(F)cc2F)c2ccc(Oc3cccc(-c4ccc5[nH]ccc5c4)c3C(F)(F)F)cc12 | 10.5 | 0.13 | 5.1 | < 0.1 | < 0.1 | EC50 (Hepatitis C virus [6]): 1.3 nM; EC50 (Hepatitis C virus [7]): 0.12 nM; EC50 (Hepatitis C virus [8]): 15 nM; EC50 (Hepatitis C virus [9]): 1.1 nM; EC50 (Hepatitis C virus [10]): 80 nM; EC50 (Hepatitis C virus [11]): 0.11 nM; EC50 (Hepatitis C virus [12]): 11 nM
11 | O=c1ncn(Cc2c(F)cc(F)cc2F)c2ccc(Oc3cccc(-c4ccccc4)c3C(F)(F)F)cc12 | – | 450 | – | – | – | –
12 | O=c1ncn(Cc2c(F)cc(F)cc2F)c2ccc(Oc3ccccc3C(F)(F)F)cc12 | 9.2 | – | – | – | – | –
13 | Cc1cc(-c2cccc(Oc3ccc4c(c3)c(=O)ncn4Cc3c(F)cc(F)cc3F)c2C(F)(F)F)cnc1N | 1.1 | 6 | > 4.7 | 74 (≈ 133 µM) | < 0.1 | –
14 | O=c1ncn(Cc2c(F)cc(F)cc2F)c2ccc(Oc3cccc(-c4ccc5[nH]cnc5c4)c3C(F)(F)F)cc12 | 0.4 | 0.6 | 4.7 | < 0.1 | < 0.1 | –
15 | O=c1ncn(Cc2c(F)cc(F)cc2F)c2ccc(Oc3ccc(-c4nc5ncccc5o4)cc3)cc12 | – | 490 | – | – | – | –
16 | O=c1ncn(Cc2c(F)cc(F)cc2F)c2ccc(Oc3cccc(-c4nc5ncccc5o4)c3C(F)(F)F)cc12 | 3 | 3.3 | – | – | – | –
